Where “and” joins values, the source holds several entries; their conditions need not be identical. Equal entries are not always repeated.
Columns and labels:
[1] = target: Neuronal acetylcholine receptor; alpha3/beta2 (Rattus norvegicus, UniProt P04757+P12390); assay: Inhibition of rat Nicotinic acetylcholine receptor alpha3-beta2 expressed in Xenopus Oocytes; type: cell-based
Summary of the method: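 Rat nAChR subunit cRNAs (50 nL, 5–50 ng/µL) injected into Xenopus oocytes, kept at 19 °C in ND96 pH 7.4 with gentamycin; two-electrode voltage clamp at −70 mV, 2–10 days post-injection. Peptide added to static bath, 3–10 min before agonist; sub-1 nM also perfused 10–15 min. IC50 from fitted concentration–response curves with Hill slope.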

[2] = Inhibition ratio of rat alpha 3 beta 2 nicotinic acetylcholine receptor (nAChR) to that of at alpha 7 nicotinic acetylcholine receptor (nAChR)
[3] = target: Neuronal acetylcholine receptor subunit alpha-7 (Rattus norvegicus, UniProt Q05941); assay: Compound was evaluated for inhibition of rat Nicotinic acetylcholine receptor alpha-7 (nAChR) in Xenopus Oocytes; type: cell-based
Sequence of Neuronal acetylcholine receptor subunit alpha-7 (Q05941 whole entry): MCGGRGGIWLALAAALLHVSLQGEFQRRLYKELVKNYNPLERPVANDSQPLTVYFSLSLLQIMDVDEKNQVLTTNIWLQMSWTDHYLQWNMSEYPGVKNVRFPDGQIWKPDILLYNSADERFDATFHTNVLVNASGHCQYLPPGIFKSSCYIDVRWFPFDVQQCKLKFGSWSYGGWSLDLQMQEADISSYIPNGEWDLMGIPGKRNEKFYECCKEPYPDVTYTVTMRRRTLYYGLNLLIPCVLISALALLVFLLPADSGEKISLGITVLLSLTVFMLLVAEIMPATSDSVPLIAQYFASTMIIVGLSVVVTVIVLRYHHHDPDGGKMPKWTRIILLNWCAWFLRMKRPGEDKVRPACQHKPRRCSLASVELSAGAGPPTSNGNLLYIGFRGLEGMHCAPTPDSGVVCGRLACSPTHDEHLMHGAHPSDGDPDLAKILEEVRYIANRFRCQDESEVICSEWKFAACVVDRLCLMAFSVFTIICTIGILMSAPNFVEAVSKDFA
Summary of the method: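 Rat α7 nAChR cRNA (5–50 ng/µL, 50 nL) injected into Xenopus oocytes kept at 19 °C in ND96 (pH 7.4) plus gentamycin; two-electrode voltage clamp 2–10 days later at −70 mV. Peptide applied once three agonist responses differed <10%, added to static bath and incubated 3–10 min before agonist. IC50 and nH from concentration–response curve fit; 95% confidence intervals.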

Sequence of Neuronal acetylcholine receptor; alpha3/beta2 (P04757 whole entry, the tested form may be a part): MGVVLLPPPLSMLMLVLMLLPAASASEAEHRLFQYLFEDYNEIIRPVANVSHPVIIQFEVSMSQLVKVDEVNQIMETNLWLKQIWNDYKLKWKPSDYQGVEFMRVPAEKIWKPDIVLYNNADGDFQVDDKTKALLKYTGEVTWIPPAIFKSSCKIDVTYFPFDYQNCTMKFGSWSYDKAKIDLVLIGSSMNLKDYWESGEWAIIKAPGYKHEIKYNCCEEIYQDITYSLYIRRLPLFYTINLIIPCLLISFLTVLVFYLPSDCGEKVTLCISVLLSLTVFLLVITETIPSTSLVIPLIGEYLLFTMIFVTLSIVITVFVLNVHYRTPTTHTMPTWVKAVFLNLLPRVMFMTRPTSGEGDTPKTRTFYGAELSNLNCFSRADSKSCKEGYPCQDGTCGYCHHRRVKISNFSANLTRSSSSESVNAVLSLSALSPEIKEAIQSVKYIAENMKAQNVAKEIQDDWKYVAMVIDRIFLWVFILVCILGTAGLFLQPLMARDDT
Sequence of Neuronal acetylcholine receptor; alpha3/beta2 (P12390 whole entry, the tested form may be a part): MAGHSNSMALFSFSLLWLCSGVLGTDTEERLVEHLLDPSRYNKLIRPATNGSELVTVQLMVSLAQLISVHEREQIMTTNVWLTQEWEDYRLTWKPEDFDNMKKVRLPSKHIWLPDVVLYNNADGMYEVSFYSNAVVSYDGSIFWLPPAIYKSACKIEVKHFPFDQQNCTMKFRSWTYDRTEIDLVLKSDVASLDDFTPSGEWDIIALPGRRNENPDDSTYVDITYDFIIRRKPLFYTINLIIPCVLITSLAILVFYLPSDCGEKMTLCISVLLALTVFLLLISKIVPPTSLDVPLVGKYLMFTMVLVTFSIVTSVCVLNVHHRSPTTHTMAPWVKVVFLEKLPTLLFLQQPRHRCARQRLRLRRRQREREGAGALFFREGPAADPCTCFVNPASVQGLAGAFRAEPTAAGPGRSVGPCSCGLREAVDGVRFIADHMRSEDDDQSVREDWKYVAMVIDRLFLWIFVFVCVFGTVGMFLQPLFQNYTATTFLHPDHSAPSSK

C[C@H](NC(=O)[C@H](C)NC(=O)[C@H](CS)NC(=O)[C@H](C)NC(=O)[C@H]1CCCN1C(=O)[C@H](Cc1cnc[nH]1)NC(=O)[C@H](CO)NC(=O)[C@H](CS)NC(=O)[C@@H](N)CS)C(=O)N[C@@H](CC(N)=O)C(=O)N[C@@H](CC(N)=O)C(=O)N[C@@H](CCC(N)=O)C(=O)N[C@@H](CC(=O)O)C(=O)N[C@@H](Cc1ccc(O)cc1)C(=O)N[C@@H](CS)C(N)=O gave an IC50 [1] of 5.84 nM.
In the case of C[C@H](NC(=O)[C@H](C)NC(=O)[C@H](CS)NC(=O)[C@H](C)NC(=O)[C@H]1CCCN1C(=O)[C@H](Cc1c[nH]cn1)NC(=O)[C@H](CO)NC(=O)[C@H](CS)NC(=O)[C@H](CS)NC(=O)CNC(=O)CNC(=O)CN)C(=O)N[C@@H](CC(N)=O)C(=O)N[C@@H](CC(N)=O)C(=O)N[C@@H](CCC(N)=O)C(=O)N[C@@H](CC(=O)O)C(=O)N[C@@H](Cc1ccc(O)cc1)C(=O)N[C@@H](CS)C(N)=O, the IC50 [1] is reported as 0.2 nM.
CC(C)C[C@H](NC(=O)[C@H](CC(N)=O)NC(=O)[C@H](CO)NC(=O)[C@H](Cc1cnc[nH]1)NC(=O)[C@H](CCC(=O)O)NC(=O)[C@H](CC(C)C)NC(=O)[C@H](Cc1cnc[nH]1)NC(=O)[C@H](CS)NC(=O)[C@@H](NC(=O)[C@@H]1CCCN1C(=O)[C@H](CC(N)=O)NC(=O)[C@H](CO)NC(=O)[C@H](CS)NC(=O)[C@H](CS)NC(=O)CN)C(C)C)C(=O)N[C@@H](CS)C(N)=O showed an IC50 [1] of 0.5 nM.
For C[C@H](NC(=O)[C@H](C)NC(=O)[C@H](CS)NC(=O)[C@H](C)NC(=O)[C@H]1CCCN1C(=O)[C@H](Cc1c[nH]cn1)NC(=O)[C@H](CO)NC(=O)[C@H](CS)NC(=O)[C@H](CS)NC(=O)CNC(=O)CN)C(=O)N[C@@H](CC(N)=O)C(=O)N[C@@H](CC(N)=O)C(=O)N[C@@H](CCC(N)=O)C(=O)N[C@@H](CC(=O)O)C(=O)N[C@@H](Cc1ccc(O)cc1)C(=O)N[C@@H](CS)C(N)=O, the IC50 [1] was 0.28 nM and 0.3 nM, the Ratio [2] was 0.004 and the IC50 [3] was 76 nM.
With CC(C)C[C@H](NC(=O)[C@H](CC(N)=O)NC(=O)[C@H](CO)NC(=O)[C@H](Cc1c[nH]cn1)NC(=O)[C@H](CCC(=O)O)NC(=O)[C@H](CC(C)C)NC(=O)[C@H](Cc1c[nH]cn1)NC(=O)[C@H](CS)NC(=O)[C@@H](NC(=O)[C@@H]1CCCN1C(=O)[C@H](CC(N)=O)NC(=O)[C@H](CO)NC(=O)[C@H](CS)NC(=O)[C@H](CS)NC(=O)CN)C(C)C)C(=O)N[C@@H](CS)C(N)=O the Ratio [2] was 0.0025.
C[C@H](NC(=O)[C@H](C)NC(=O)[C@H](CS)NC(=O)[C@H](C)NC(=O)[C@H]1CCCN1C(=O)[C@H](Cc1cnc[nH]1)NC(=O)[C@H](CO)NC(=O)[C@H](CS)NC(=O)[C@H](CS)NC(=O)CNC(=O)CN)C(=O)N[C@@H](CC(N)=O)C(=O)N[C@@H](CC(N)=O)C(=O)N[C@@H](CCC(N)=O)C(=O)N[C@@H](CC(=O)O)C(=O)N[C@@H](Cc1ccc(OS(=O)(=O)O)cc1)C(=O)N[C@@H](CS)C(N)=O showed an IC50 [1] of 0.64 nM.
In the case of CC[C@H](C)[C@H](NC(=O)[C@H](Cc1c[nH]cn1)NC(=O)[C@H](CCC(N)=O)NC(=O)[C@H](CC(N)=O)NC(=O)[C@H](CC(N)=O)NC(=O)CNC(=O)[C@H](C)NC(=O)[C@H](CS)NC(=O)[C@H](C)NC(=O)[C@@H]1CCCN1C(=O)[C@H](Cc1c[nH]cn1)NC(=O)[C@H](CO)NC(=O)[C@H](CS)NC(=O)[C@H](CS)NC(=O)CN)C(=O)N[C@@H](CS)C(N)=O, the IC50 [1] is reported as 1.1 nM.
C[C@H](NC(=O)[C@H](CS)NC(=O)[C@H](C)NC(=O)[C@H]1CCCN1C(=O)[C@H](CC1=CNCN1)NC(=O)[C@H](CO)NC(=O)[C@H](CS)NC(=O)[C@H](CS)NC(=O)CN)C(=O)N[C@@H](CC(N)=O)C(=O)N[C@@H](CC(N)=O)C(=O)N[C@@H](CCC(N)=O)C(=O)N[C@@H](CC(=O)O)C(=O)N[C@@H](Cc1ccc(O)cc1)C(=O)N[C@@H](CS)C(N)=O showed an IC50 [1] of 0.17 nM.
In the case of C[C@H](NC(=O)[C@H](C)NC(=O)[C@H](CS)NC(=O)[C@H](C)NC(=O)[C@H]1CCCN1C(=O)[C@H](Cc1cnc[nH]1)NC(=O)[C@H](CO)NC(=O)[C@H](CS)NC(=O)[C@H](CS)NC(=O)CNC(=O)CN)C(=O)N[C@@H](CC(N)=O)C(=O)N[C@@H](CC(N)=O)C(=O)N[C@@H](CCC(N)=O)C(=O)N[C@@H](CC(=O)O)C(=O)N[C@@H](Cc1ccc(O)cc1)C(=O)N[C@@H](CS)C(=O)O, the IC50 [1] is reported as 0.54 nM.
